Screening results: PubChem, several laboratories
Cardio protect: cardioprotection against H2O2-induced cell death, primary screen, uHTS, H9c2 cells, ATPLite luminescence | H9c2 cardiomyocytes, H2O2 injury protection, 2 h | protection from H2O2 cell death, % at 20 µM | 360,000 compounds, 0.63% hits;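 active = compounds giving at least 50% protection of heart cells from peroxide-induced death in the single-dose screen, raw or plate-pattern-corrected value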;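 also: 0% = DMSO wells with peroxide and 100% = DMSO wells without peroxide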
H9c2 TAG inh: inhibitors of triacylglycerol accumulation, primary screen, cell-based, uHTS, fluorescence, H9c2. H9c2 cells, Nile Red lipid (TAG) fluorescence; cells loaded with 200 µM oleic acid. inhibition, % at 12.5 µM. 230,000 compounds, 0.66% hits. AID 651582, 2012;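 active = pattern-corrected inhibition of lipid staining of at least 50% with the nuclear-stain viability signal not falling by more than 50%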;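 also: 0% = DMSO wells and 100% = triacsin C control wells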
MT1-MMP act inh: blockers of MT1-MMP proenzyme processing, primary screen, HT1080 RFP-PRO-GFP cells, GFP/RFP fluorescence; 360,000 compounds, 0.061% hits; GFP/RFP ratio change, % at 20 µM; GFP/RFP ratio fluorescence, overnight; percent of plate control window, DMSO zero; AID 651647, 2012; Matrix metalloproteinase-14 (Homo sapiens), P50281;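 active = GFP/RFP ratio change of at least 30% with cell ATP level not reduced by more than half and red fluorescence within 50% of control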
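Assay system: HT1080 RFP-PRO-GFP cells. Benchmarks: DMSO vehicle wells and RFP-L50D-GFP reporter cell wells. Times: overnight cell settling, then overnight compound exposure, 37 °C, 5% CO2. Compound: 20 µM single dose, 1% DMSO. Read-out basis: GFP/RFP fluorescence ratio.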
DAGLB inh: DAGLB lipase inhibitors, primary screen, biochemical, fluorescence, HTS; Diacylglycerol lipase-beta (Homo sapiens), Q8NCG7; HEK293T DAGLB membrane lysate, EnzChek fluorogenic substrate; inhibition, % at 5.17 µM; 340,000 compounds, 0.059% hits; AID 504411, 2011; in the data active = inhibition above about 34%;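 also: 0% = enzyme with vehicle and 100% = wells lacking enzyme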
Target sequence (Q8NCG7 whole entry, looked up): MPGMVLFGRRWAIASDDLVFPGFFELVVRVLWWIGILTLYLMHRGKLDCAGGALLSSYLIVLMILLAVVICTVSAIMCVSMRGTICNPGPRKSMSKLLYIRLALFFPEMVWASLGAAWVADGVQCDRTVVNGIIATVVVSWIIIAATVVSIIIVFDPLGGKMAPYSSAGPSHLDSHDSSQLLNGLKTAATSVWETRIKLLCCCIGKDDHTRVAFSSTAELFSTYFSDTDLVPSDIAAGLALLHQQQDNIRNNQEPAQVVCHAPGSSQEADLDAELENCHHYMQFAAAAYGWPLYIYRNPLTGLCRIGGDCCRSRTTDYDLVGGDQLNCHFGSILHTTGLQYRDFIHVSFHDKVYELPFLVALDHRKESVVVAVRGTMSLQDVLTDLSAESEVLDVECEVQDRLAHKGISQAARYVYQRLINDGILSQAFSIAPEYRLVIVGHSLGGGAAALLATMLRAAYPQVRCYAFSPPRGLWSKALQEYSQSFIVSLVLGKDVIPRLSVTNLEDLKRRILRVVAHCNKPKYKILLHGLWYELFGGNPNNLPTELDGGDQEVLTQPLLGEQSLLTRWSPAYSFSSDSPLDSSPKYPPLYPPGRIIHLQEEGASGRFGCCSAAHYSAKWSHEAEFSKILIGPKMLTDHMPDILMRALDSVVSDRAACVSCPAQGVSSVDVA
DDE Tn7 FP inh: inhibitors of Tn7 peptide binding to fibrin DD(E), primary screen, biochemical, fluorescence polarization, human fibrin, Tn7 probe; FP displacement of FITC-Tn7 peptide from fibrin DD(E); 0% = median of compound wells per plate; inhibition, % at 8.3 µM; Fibrinogen beta chain (Homo sapiens), P02675; 370,000 compounds, 0.13% hits;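 active = inhibition above the mean of compounds falling within the control limits plus 3 SD of them, cut at about 14% in these data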;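 also: 0% = plate median of compound wells and 100% = 10 µM Aha-Tn7 peptide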
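Test system: human clot-derived fibrin DD(E) complex / Quantity: 2 µM final DD(E) protein / Incubation: 10 min plus 3 h, room temperature / Measured by: fluorescence polarization / Benchmarks: high control of 10 µM Aha-Tn7 peptide / Replicates: singlicate testing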
DDE Tn6 FP inh: inhibitors of Tn6 peptide binding to fibrin DD(E), primary screen, biochemical, fluorescence polarization, human fibrin, Tn6 probe | Fibrinogen beta chain (Homo sapiens), P02675 | Fibrin DD(E) TRITC-Tn6 fluorescence polarization displacement | inhibition, % at 8.3 µM | 370,000 compounds, 0.21% hits;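 active = inhibition above a per-campaign cutoff: mean of compounds within control limits plus 3 SD, cut at about 15% in these data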;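 also: 0% = median of all compound wells on the plate and 100% = blocking peptide control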
DDE Tn6 FP ctr: DD(E)-Tn6 binding inhibition, counter-screen; inhibition, % at 8.3 µM; shares compounds with DDE Tn6 FP inh; Fibrin DD(E), TRITC-Tn6 fluorescence polarization displacement; 0% = median of compound wells, not DMSO; 680 compounds, 2% hits;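 active = inhibition above the mean of test compounds lying between the control limits plus 3 SD of those, cut at about 14% in these data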;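 also: 0% = median of compound wells and 100% = wells with Aha-Tn7 blocking peptide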
DDE Tn6 confirm: inhibitors of Tn6 peptide binding to fibrin DD(E), confirmation, biochemical, fluorescence polarization, human fibrin, Tn6 probe. shares compounds with DDE Tn6 FP inh. FP displacement of TRITC-Tn6 peptide from DD(E); 0% = per-plate median of test wells. inhibition, % at 8.3 µM. 680 compounds, 10% hits. AID 720631, 2013;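 active = inhibition above the mean of compounds lying within the control limits plus 3 SD, cut at about 16% in these data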;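 also: 100% = high control wells holding a competing inhibitor peptide at 10 µM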
* marks the source's active call; other numbers are inactive results; . = no result given. An excerpt weighted towards active compounds, which were near 1.4% of everything screened.

SMILES	Cardio protect	H9c2 TAG inh	MT1-MMP act inh	DAGLB inh	DDE Tn7 FP inh	DDE Tn6 FP inh	DDE Tn6 FP ctr	DDE Tn6 confirm
N#Cc1ccc(/C=C2\CC3(OC(=O)C4CCCC4)CCCN2C3)cc1 (centres undefined)	.	.	.	.	-9	-1	.	.
COC(=O)[C@]12C[C@H](CC(=O)NCc3cccc(C(F)(F)F)c3)C(=O)N(CCC3=CCCCC3)C1=C[C@H](C(C)C)O[C@@H]2C1CC1	.	.	.	.	1	-1	.	.
Cc1ccc(S(=O)(=O)N2CCC(=O)N(CCOC(=O)NCc3ccccc3)CC2)cc1	.	.	.	.	5	13	.	.
COc1ccc2c(c1OC)c(=O)n1c3ccc(OC(C)C(=O)NCCCN4CCOCC4)cc3c3ccnc2c31 (centres undefined)	28	.	12	-2	.	.	.	.
CCOC(=O)[C@]12CCCC=C1N(CCCOC)C(=O)[C@@H]2CC(=O)NCc1ccc(C)o1	.	.	.	.	4	-1	.	.
CNCCNC[C@H](Cc1cccc2ccccc12)NCCc1ccccc1	9	-2	3	1	-3	-6	.	.
C/C(CC(=O)NCc1ccc(Cl)cc1)=N\NC(=O)c1ccccc1F	3	-13	3	-2	7	16*	-4	-14
CN1CCN(c2nc(-c3ccccc3)nc(-c3ccc(F)cc3)c2C#N)CC1	2	25	0	-5	-9	-2	.	.
COc1ccc(CN(CCN2CCOCC2)C(=O)c2cc(F)cc(F)c2)cc1OC	.	.	.	.	-5	-5	.	.
COc1ccc(Nc2c(-c3ccc(F)cc3)nc3nc(C)cc(C)n23)cc1	.	.	4	.	8	17*	-1	-7
COc1ccc(Cl)cc1NC(=O)COC(=O)CCNC(C)=O	9	-7	1	-1	6	17*	9	5
COc1ccc2c(c1OC)c(=O)n1c3ccc(OC(C)C(=O)NCCN4CCOCC4)cc3c3ccnc2c31 (centres undefined)	53*	.	7	-1	2	27*	-5	-5
O=c1cc(CN2CCN(S(=O)(=O)c3ccc4c(c3)OCCO4)CC2)c2ccc(O)cc2o1	25	5	-17	2	-4	4	.	.
COCCN(C(=O)c1ccc(-c2ccc(Cl)cc2)o1)c1c(N)n(CC(C)C)c(=O)[nH]c1=O	7	5	-2	2	0	-3	.	.
O=C(COC(=O)CCCCCN=C1NS(=O)(=O)c2ccccc21)Nc1ccc(Cl)c(Cl)c1	8	2	0	2	1	29*	7	5
O=C(c1cc2ccccc2o1)N1CCCCCC1	13	3	1	-1	4	-1	.	.
O=[N+]([O-])c1ccc(O)c2ncccc12	20	9	7	4	5	-10	.	.
CN(CC(=O)Nc1ccccc1Cl)C(=O)COC(=O)c1ccc(=O)n(Cc2ccccc2)n1	6	-5	-2	2	3	3	.	.
O=C(COC(=O)/C=C/c1ccco1)Nc1ncc(C(F)(F)F)cc1Cl	0	.	-4	-1	1	16*	-7	-7
Nc1c(SCCC(=O)O)ccc2c1C(=O)c1ccccc1C2=O	-4	.	14	17	2	50*	6	27*
Cc1cc(Br)ccc1SCC(=O)OCC(=O)NCc1ccco1	-2	14	-9	-1	1	15*	0	-1
Cc1ccccc1NC(=S)NCc1ccc2c(c1)cc(C)n2C	-8	-2	-5	3	9	20*	3	-5
O=C(N/N=C/c1c(O)ccc2ccccc12)c1cccnc1	30	.	-22	-4	-4	-1	.	.
O=C(Cc1cccc2ccccc12)NC(NC(=S)Nc1ccccc1Cl)C(Cl)(Cl)Cl (centres undefined)	-13	.	-10	0	2	25*	0	-2
CN1CCN(C(=O)CCc2nc3ccccc3c(=O)[nH]2)CC1	34	-4	1	0	2	-1	.	.
SMILES	Cardio protect	H9c2 TAG inh	MT1-MMP act inh	DAGLB inh	DDE Tn7 FP inh	DDE Tn6 FP inh	DDE Tn6 FP ctr	DDE Tn6 confirm
CCN1C(=O)[C@H]2[C@@H](c3ccc(C)cc3)N3C(=O)N(c4ccc(C)cc4)C(=O)[C@@]3(C)[C@H]2C1=O	-1	-24	-3	-1	-5	6	.	.
COc1ccc(C2=Nn3c(nnc3-c3ccncc3)SC2)cc1OC	35	.	-9	-1	-4	19*	-2	-6
O=C(Oc1ccc(N(Cc2cccs2)C2=NS(=O)(=O)c3ccccc32)cc1)c1ccccc1	-2	.	1	0	-3	-1	.	.
COc1ccc(-c2nc(-c3ccccn3)nc(N3CCN(C)CC3)c2C#N)cc1	3	16	-3	1	2	17*	5	0
Cc1cc2cc(CNC(=O)c3ccc(S(=O)(=O)N4CCCC4)cc3)ccc2n1C	8	14	16	3	-4	60*	-5	5
CC(NCc1cccnc1)c1ccccc1 (centres undefined)	6	.	0	-4	7	16*	0	3
CN(C)c1ccc2nc3c(=O)[nH]c(=O)nc-3n(CC(O)C(O)C(O)CO)c2c1 (centres undefined)	10	.	-21	-17	0	73*	-11	12
NS(=O)(=O)c1ccc(NC(=O)COC(=O)/C(=C/c2cccs2)c2cccs2)cc1	-2	11	1	2	-3	19*	0	1
O=C(O[C@H]1CC[C@@]23CCCN2C(=O)CCC[C@H]3C1)N1CCN(c2ccccc2)CC1	.	.	.	.	-4	5	.	.
O=C(N/N=C/C=C/c1ccccc1[N+](=O)[O-])c1cc(-c2cccnc2)nc2ccccc12	49	16	-2	2	-4	0	.	.
COC(=O)[C@H](Cc1ccccc1)NC(=O)[C@H]1O[C@@H](n2cnc3c(=O)[nH]c(N)nc32)[C@H](O)[C@@H]1O	.	.	.	.	-1	1	.	.
Cc1ccc(NS(=O)(=O)c2ccc(Cl)c(C(=O)Nc3ccccc3-c3nc4ccccc4[nH]3)c2)cc1C	-14	18	-12	-5	-5	16*	8	3
